Activity calls are given as the source filed them. The rule behind the calls is not given here.
Columns and labels:
[1] = biological target: T1, NAD-dependent protein deacetylase sirtuin-1 (Homo sapiens) (UniProt Q96EB6); test: Activation of SIRT1 in human U2OS cells assessed as decrease in p53 deacetylation level at 100 uM; type: cell-based
T1 sequence (whole entry): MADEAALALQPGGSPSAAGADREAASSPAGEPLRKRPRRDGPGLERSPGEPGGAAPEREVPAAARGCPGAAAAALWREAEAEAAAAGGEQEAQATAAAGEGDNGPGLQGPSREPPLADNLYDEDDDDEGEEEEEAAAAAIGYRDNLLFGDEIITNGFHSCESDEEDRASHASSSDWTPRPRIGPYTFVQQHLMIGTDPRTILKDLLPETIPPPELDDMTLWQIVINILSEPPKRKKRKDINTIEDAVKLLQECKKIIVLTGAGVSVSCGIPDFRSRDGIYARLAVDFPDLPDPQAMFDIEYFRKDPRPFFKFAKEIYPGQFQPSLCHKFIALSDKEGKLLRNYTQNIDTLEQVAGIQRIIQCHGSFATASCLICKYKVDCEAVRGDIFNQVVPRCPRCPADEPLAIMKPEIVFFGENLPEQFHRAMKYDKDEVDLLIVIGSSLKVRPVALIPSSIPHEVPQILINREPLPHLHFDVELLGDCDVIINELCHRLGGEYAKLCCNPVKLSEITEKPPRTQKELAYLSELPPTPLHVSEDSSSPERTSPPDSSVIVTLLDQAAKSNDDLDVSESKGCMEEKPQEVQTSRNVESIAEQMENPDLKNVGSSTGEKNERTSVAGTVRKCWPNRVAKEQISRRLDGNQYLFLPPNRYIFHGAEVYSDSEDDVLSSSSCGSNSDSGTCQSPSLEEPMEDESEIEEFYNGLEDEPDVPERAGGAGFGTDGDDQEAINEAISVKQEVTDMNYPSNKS
How it was run: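 U-2 OS cells plated at 1.5 X 10⁴ cells/well; compounds (DMSO) added after 24 h, then doxorubicin (1 μg/ml final) to induce p53. Replicate plates were co-treated with a SIRT1-specific inhibitor. Cells were fixed, permeabilized and immunostained for Ac-Lys382-p53 and beta-tubulin, with infrared scanning. Signals were background-corrected, normalized to tubulin, then to vehicle (% acetylated p53).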

[2] = biological target: T1, NAD-dependent protein deacetylase sirtuin-1 (Homo sapiens); test: Activation of human SIRT1-D (219-664) construct by mass spectrometry assay relative to control
Mus musculus [3] = test: Effect on body weight in diabetic Lep ob/ob mouse model at 1000 mg/kg, po; type: functional, organism-based; design: dose 1000 mg/kg
How it was run: (§1)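 ob/ob mice received at 6 weeks, kept on 60%-fat diet from at least one week before study; ~40-45 g; grouped by body weight and glucose; once-daily oral gavage in 2% HPMC + 0.2% DOSS. One-way ANOVA with Dunnett's test vs control, p<0.05.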

[4] = biological target: T1, NAD-dependent protein deacetylase sirtuin-1 (Homo sapiens); test: Activation of human SIRT1-B (172-664) construct by mass spectrometry assay relative to control
[5] = biological target: T1, NAD-dependent protein deacetylase sirtuin-1 (Homo sapiens); test: Activation of human SIRT1-H (240-664) construct by mass spectrometry assay relative to control
[6] = biological target: T1, NAD-dependent protein deacetylase sirtuin-1 (Homo sapiens); test: Activation of human SIRT1-F (230-664) construct by mass spectrometry assay relative to control
Mus musculus [7] = test: Reduction of blood glucose level in diabetic Lep ob/ob mouse model at 1000 mg/kg, po after 3 weeks; type: functional, organism-based; design: dose 1000 mg/kg; how it was run: as §1
[8] = biological target: T1, NAD-dependent protein deacetylase sirtuin-1 (Homo sapiens); test: Activation of human SIRT1-A (156-664) construct by mass spectrometry assay relative to control
[9] = biological target: T1, NAD-dependent protein deacetylase sirtuin-1 (Homo sapiens); test: Activation of human SIRT1-C construct by mass spectrometry assay relative to control
[10] = biological target: T2, NAD-dependent protein deacetylase sirtuin-3, mitochondrial (Homo sapiens, UniProt Q9NTG7); test: Activation of SIRT3 by mass spectrometry assay
T2 sequence (Q9NTG7 whole entry): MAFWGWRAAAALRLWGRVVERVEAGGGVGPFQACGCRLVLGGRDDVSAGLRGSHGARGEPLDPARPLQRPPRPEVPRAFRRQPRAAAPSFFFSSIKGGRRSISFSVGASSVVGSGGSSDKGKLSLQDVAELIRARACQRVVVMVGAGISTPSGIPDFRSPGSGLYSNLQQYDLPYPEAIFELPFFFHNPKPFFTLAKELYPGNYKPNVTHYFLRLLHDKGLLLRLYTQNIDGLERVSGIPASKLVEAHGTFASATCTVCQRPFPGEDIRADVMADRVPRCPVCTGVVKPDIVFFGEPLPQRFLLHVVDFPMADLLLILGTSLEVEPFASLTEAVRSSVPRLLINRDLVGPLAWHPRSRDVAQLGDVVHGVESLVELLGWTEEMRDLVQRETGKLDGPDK

[11] = biological target: T3, NAD-dependent protein deacetylase sirtuin-2 (Homo sapiens, UniProt Q8IXJ6); test: Activation of SIRT2 by mass spectrometry assay
T3 sequence (Q8IXJ6 whole entry): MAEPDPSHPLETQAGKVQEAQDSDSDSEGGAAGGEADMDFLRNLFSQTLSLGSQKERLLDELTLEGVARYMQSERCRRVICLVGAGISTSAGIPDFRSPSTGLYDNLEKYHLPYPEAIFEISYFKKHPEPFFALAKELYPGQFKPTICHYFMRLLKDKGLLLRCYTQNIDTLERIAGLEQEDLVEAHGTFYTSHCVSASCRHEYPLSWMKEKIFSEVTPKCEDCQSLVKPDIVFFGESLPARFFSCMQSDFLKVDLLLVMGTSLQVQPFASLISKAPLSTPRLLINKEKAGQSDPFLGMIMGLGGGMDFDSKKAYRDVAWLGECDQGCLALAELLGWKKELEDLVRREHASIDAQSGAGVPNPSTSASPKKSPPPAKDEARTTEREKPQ

Mus musculus [12] = species: Mus musculus; test: Reduction of insulin level in chow-fed C57BL/6 mouse; type: functional, organism-based
[13] = biological target: T1, NAD-dependent protein deacetylase sirtuin-1 (Homo sapiens); test: (§2) Activation of human SIRT1 expressed in Escherichia coli BL21 by mass spectrometry assay
[14] = biological target: T1, NAD-dependent protein deacetylase sirtuin-1 (Homo sapiens); test: Activation of human SIRT1 assessed as decrease in Km of enzyme for acetylated peptide substrate by mass spectrometry assay
Mus musculus [15] = test: Reduction of blood glucose level in DIO C57BL/6 mouse model at 500 mg/kg, po after 4 weeks; type: functional, organism-based; design: dose 500 mg/kg
How it was run: (§3)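 Male C57BL/6 mice, started at nine weeks, fed 60%-fat diet until mean weight ~40 g; 6-10 per group; once-daily oral gavage in 2% HPMC + 0.2% DOSS. Fed glucose at 2, 4, 6, 8, 10 weeks; IPGTT after 5 weeks; ITT after 10 weeks. One-way ANOVA with Dunnett's test vs control, p<0.05.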

[16] = biological target: T1, NAD-dependent protein deacetylase sirtuin-1 (Homo sapiens); test: Activation of human SIRT1-G (235-664) construct by mass spectrometry assay relative to control
[17] = biological target: T1, NAD-dependent protein deacetylase sirtuin-1 (Homo sapiens); test: Activation of human SIRT1-E (225-664) construct by mass spectrometry assay relative to control
[18] = biological target: T1, NAD-dependent protein deacetylase sirtuin-1 (Homo sapiens); test: Activation of SIRT1 in human U2OS cells assessed as decrease in deacetylation level at 10 uM; type: cell-based
How it was run: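 U-2 OS cells seeded 1.5 × 10⁴/well; compounds in DMSO added after 24 h, then doxorubicin 1 μg/ml final to induce p53. Fixed, permeabilized, immunostained for Ac-Lys382-p53 and beta-tubulin, infrared scan; background-corrected acetyl signal normalized to tubulin, then to vehicle as % acetylated p53. Replicate plates co-treated with a SIRT1-specific inhibitor.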

[19] = biological target: T4, NAD-dependent protein deacetylase sirtuin-1 (Homo sapiens, UniProt Q96EB6); test: as §2
T4 sequence (Q96EB6 whole entry): T1 sequence (whole entry)

Mus musculus [20] = test: Reduction of fasting blood glucose in DIO C57BL/6 mouse model at 5 mg/kg, po assessed as glucose level by glucose tolerance test; type: functional; how it was run: as §3
Mus musculus [21] = test: Reduction of glucose levels in DIO C57BL/6 mouse model at 5 mg/kg, po during insulin tolerance test; type: functional, organism-based; design: dose 5 mg/kg; how it was run: as §3

## Oc1ccc(/C=C/c2cc(O)cc(O)c2)cc1 [RESVERATROL]
[1]
  Activity: Active
[2]
  Activity: 1.3
Mus musculus [3]
  Activity: inactive
[4]
  Activity: 1.7
[5]
  Activity: 1.2
[6]
  Activity: 1.1
Mus musculus [7]
  Activity: Active
[8]
  Activity: 1.8
[9]
  Activity: 1.9
[10]
  EC50: > 300 µM
[11]
  EC50: > 300 µM
Mus musculus [12]
  Activity: Active
[13]
  Activity: 201%
[14]
  Activity: Active
Mus musculus [15]
  Activity: Active
[16]
  Activity: 1.2
[17]
  Activity: 1.3

## O=C(Nc1ccccc1-c1cn2c(CN3CC[C@@H](O)C3)csc2n1)c1ccc2ccccc2c1
[10]
  EC50: > 300 µM
[11]
  EC50: > 300 µM
[18]
  Activity: Active
[19]
  EC50: 0.36 µM
[13]
  Activity: 296%
[14]
  Activity: Active

## CN(CCOc1ccc(CC2SC(=O)NC2=O)cc1)c1ccccn1 (stereo not given) [ROSIGLITAZONE]
Mus musculus [20]
  Activity: 496 mg/h/dL
Mus musculus [21]
  Activity: Active

Source: ChEMBL document CHEMBL1147981, “Small molecule activators of SIRT1 as therapeutics for the treatment of type 2 diabetes” (Nature, 2007)
